From ChEMBL document CHEMBL1121790, “Proposed dopaminergic pharmacophore of lergotrile, pergolide, and related ergot alkaloid derivatives” (1981)
Activity calls are given as the source filed them. The rule behind the calls is not given here.

Experiments:
Felis catus [1] = assay: Compound was tested for neuronal inhibition of postganglionic cardio accelerator nerve stimulation in anaesthetized cat at 2 Hz frequency at 100 mg/kg; format: functional; details: Heart
Method in brief: (§1)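 Cats anaesthetised with pentobarbital sodium (30 mg/kg, intrathorax); arterial pressure recorded from right femoral artery. Postganglionic cardioaccelerator nerve stimulated at 2 Hz, 5 ms pulses, supramaximal voltage, 20-30 s trains. After stable controls, compound given iv in doses spaced 0.48 log units; inhibition of stimulation-induced tachycardia measured. Haloperidol 100 μg iv at end, inhibition redetermined. ID50 by probit analysis.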

Felis catus [2] = assay: Compound was tested for percentage decrease in heart rate at 30 mg/kg in anaesthetized cat; format: functional
Method in brief: (§2)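 Pentobarbital sodium (30 mg/kg, intrathorax) anaesthetised cats; arterial pressure from right femoral artery via pressure transducer. Compound given iv, doses spaced 0.48 log units. Change in mean arterial pressure (increase, i.e. transient primary pressor phase, and decrease) and in resting heart rate expressed as % of resting control; resting pressure (mmHg) and heart rate (beats/min) also recorded.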

Felis catus [3] = assay: Compound was tested for percentage decrease in mean arterial blood pressure at 30 mg/kg in anaesthetized cat; format: functional, Artery; method in brief: as §2
Felis catus [4] = assay: Compound was tested for neuronal inhibition of postganglionic cardio accelerator nerve stimulation in anaesthetized cat at 2 Hz frequency at 300 mg/kg; format: functional; details: Heart; method in brief: as §1
Felis catus [5] = assay: Compound was tested for percentage decrease in heart rate at 300 mg/kg in anaesthetized cat; format: functional; method in brief: as §2
Felis catus [6] = assay: Compound was tested for percentage decrease in mean arterial blood pressure at 300 mg/kg in anaesthetized cat; format: functional, Artery; method in brief: as §2
Felis catus [7] = assay: Compound was tested for neuronal inhibition of postganglionic cardio accelerator nerve stimulation in anaesthetized cat at 2 Hz frequency at 30 mg/kg; format: functional; details: Heart; method in brief: as §1
Felis catus [8] = assay: Potency relative to apomorphine at 30 mg/kg in anaesthetized cat; format: functional
Felis catus [9] = assay: Compound was tested for inhibitory effect reversed by haloperidol (100 ug/kg) at […] in anaesthetized cat; Yes; format: functional, organism-based; method in brief: as §1
Felis catus [10] = assay: Compound was tested for percentage decrease in heart rate at 100 mg/kg in anaesthetized cat; format: functional; method in brief: as §2
Felis catus [11] = assay: Compound was tested for percentage decrease in mean arterial blood pressure at 100 mg/kg in anaesthetized cat; format: functional, Artery; method in brief: as §2
Felis catus [12] = assay: Sympathetic neuronal inhibiting activity in anaesthetized cat at 30 mg/kg; format: functional; details: Sympathetic neuron, read-out: ID50 (the source's name); method in brief: as §1
Felis catus [13] = assay: Compound was tested for percentage decrease in heart rate at […] in anaesthetized cat (resting heart rate (beats/min)); format: functional; method in brief: as §2
Felis catus [14] = assay: Compound was tested for percentage increase in mean arterial blood pressure at 100 mg/kg in anaesthetized cat; format: functional, Artery; method in brief: as §2
Felis catus [15] = assay: Compound was tested for percentage increase in mean arterial blood pressure at 30 mg/kg in anaesthetized cat; format: functional, Artery; method in brief: as §2
Felis catus [16] = assay: Compound was tested for percentage increase in mean arterial blood pressure at 300 mg/kg in anaesthetized cat; format: functional, Artery; method in brief: as §2
Felis catus [17] = assay: Sympathetic neuronal inhibiting activity in anaesthetized cat 30 at mg/kg; 0.12-0.33; format: functional; details: Sympathetic neuron, read-out: ID50 (the source's name); method in brief: as §1
Felis catus [18] = assay: Compound was tested for percentage decrease in mean arterial blood pressure at 100 mg/kg in anaesthetized cat (resting mean arterial pressure (mmHg)); format: functional, Artery; method in brief: as §2
Felis catus [19] = assay: Potency relative to apomorphine at […] in anaesthetized cat; 0.07-0.33; format: functional
Felis catus [20] = assay: Compound was tested for percentage decrease in heart rate at 3 mg/kg in anaesthetized cat; format: functional; method in brief: as §2
Felis catus [21] = assay: Sympathetic neuronal inhibiting activity in anaesthetized cat 3 at mg/kg; format: functional; details: Sympathetic neuron, read-out: ID50 (the source's name); method in brief: as §1
Felis catus [22] = assay: Compound was tested for inhibitory effect reversed by haloperidol (100 ug/kg) at 3 mg/kg in anaesthetized cat; yes; format: functional, organism-based; parameters: dose 3 mg/kg
Method in brief: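 Pentobarbital sodium (30 mg/kg) anaesthetised cats; arterial pressure recorded from the right femoral artery. Postganglionic cardioaccelerator nerve stimulated at 2 Hz with 5 ms pulses at supramaximal voltage, in 20-30 s trains. After stable controls, compound was given iv in doses spaced at 0.48 log intervals. Haloperidol (100 μg/kg iv) was then given and inhibition of nerve-evoked tachycardia redetermined.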

Felis catus [23] = assay: Compound was tested for percentage decrease in mean arterial blood pressure at 10 mg/kg in anaesthetized cat (resting mean arterial pressure (mmHg)); format: functional, Artery; method in brief: as §2
Felis catus [24] = assay: Compound was tested for neuronal inhibition of postganglionic cardio accelerator nerve stimulation in anaesthetized cat at 2 Hz frequency at 3 mg/kg; format: functional; details: Heart; method in brief: as §1
Felis catus [25] = assay: Compound was tested for percentage decrease in mean arterial blood pressure at 3 mg/kg in anaesthetized cat; format: functional, Artery; method in brief: as §2
Felis catus [26] = assay: Compound was tested for neuronal inhibition of postganglionic cardio accelerator nerve stimulation in anaesthetized cat at 2 Hz frequency at 10 mg/kg; format: functional; details: Heart; method in brief: as §1
Felis catus [27] = assay: Compound was tested for percentage increase in mean arterial blood pressure at 3 mg/kg in anaesthetized cat; format: functional, Artery; method in brief: as §2
Felis catus [28] = assay: Potency relative to apomorphine at 3 mg/kg in anaesthetized cat; format: functional
Felis catus [29] = assay: Compound was tested for percentage decrease in heart rate at 10 mg/kg in anaesthetized cat; format: functional; method in brief: as §2
Felis catus [30] = assay: Compound was tested for percentage increase in mean arterial blood pressure at 10 mg/kg in anaesthetized cat; format: functional, Artery; method in brief: as §2

**Q.** What does the source list for `CN1C[C@H](CC#N)C[C@@H]2c3cccc4[nH]c(Cl)c(c34)C[C@H]21` [LERGOTRILE]?
**A.** inhibition in vivo at 100 mg/kg (Felis catus [1]): 57%; Decrease (Felis catus [2]): 11%; Decrease (Felis catus [3]): 22%; inhibition in vivo at 300 mg/kg (Felis catus [4]): 69%; Decrease (Felis catus [5]): 12%; Decrease (Felis catus [6]): 38%; inhibition in vivo at 30 mg/kg (Felis catus [7]): 21%; Ratio (Felis catus [8]): 0.08; Inhibitory effect (Felis catus [9]): Yes; Decrease (Felis catus [10]): 10%; Decrease (Felis catus [11]): 34%; ED50 (Felis catus [12]): 0.27 µmol/kg

**Q.** With `CNCCc1cccc2[nH]ccc12` as the compound, how does the Decrease (Felis catus [13]) read?
**A.** Its Decrease is 12%.

**Q.** And the inhibition in vivo at 100 mg/kg (Felis catus [1])?
**A.** Its inhibition in vivo at 100 mg/kg is 60%.

**Q.** What about the Decrease (Felis catus [2]) of the same compound?
**A.** The Decrease was 7%.

**Q.** And the Increase (Felis catus [14])?
**A.** Its Increase is 16%.

**Q.** And the Decrease (Felis catus [3])?
**A.** The Decrease was 11%.

**Q.** What about the inhibition in vivo at 300 mg/kg (Felis catus [4]) of the same compound?
**A.** Its inhibition in vivo at 300 mg/kg is 77%.

**Q.** And the Decrease (Felis catus [5])?
**A.** The Decrease was 10%.

**Q.** What about the Decrease (Felis catus [6]) of the same compound?
**A.** Its Decrease is 10%.

**Q.** And the Increase (Felis catus [15])?
**A.** Its Increase is 6%.

**Q.** What about the Increase (Felis catus [16]) of the same compound?
**A.** The Increase was 41%.

**Q.** And the inhibition in vivo at 30 mg/kg (Felis catus [7])?
**A.** Its inhibition in vivo at 30 mg/kg is 29%.

**Q.** And the ED50 (Felis catus [17])?
**A.** The ED50 was 0.22 µmol/kg.

**Q.** And the Inhibitory effect (Felis catus [9])?
**A.** Its Inhibitory effect is “Yes”.

**Q.** And the Decrease (Felis catus [18])?
**A.** The Decrease was 18%.

**Q.** And the Ratio (Felis catus [19])?
**A.** The Ratio was 0.14.

**Q.** With `CCCN1C[C@H](CSC)C[C@@H]2c3cccc4[nH]cc(c34)C[C@H]21` [PERGOLIDE] as the compound, how does the Decrease (Felis catus [2]) read?
**A.** Its Decrease is 80%.

**Q.** What about the Decrease (Felis catus [20]) of the same compound?
**A.** The Decrease was 23%.

**Q.** And the ED50 (Felis catus [21])?
**A.** Its ED50 is 0.02 µmol/kg.

**Q.** What about the Inhibitory effect (Felis catus [22]) of the same compound?
**A.** The Inhibitory effect was “Active”.

**Q.** What about the Decrease (Felis catus [3]) of the same compound?
**A.** Its Decrease is 6%.

**Q.** What about the Decrease (Felis catus [23]) of the same compound?
**A.** The Decrease was 8%.

**Q.** What about the Increase (Felis catus [15]) of the same compound?
**A.** The Increase was 52%.

**Q.** What about the inhibition in vivo at 3 mg/kg (Felis catus [24]) of the same compound?
**A.** The inhibition in vivo at 3 mg/kg was 23%.

**Q.** What about the inhibition in vivo at 30 mg/kg (Felis catus [7]) of the same compound?
**A.** The inhibition in vivo at 30 mg/kg was 80%.

**Q.** And the Decrease (Felis catus [25])?
**A.** Its Decrease is 5%.

**Q.** And the inhibition in vivo at 10 mg/kg (Felis catus [26])?
**A.** Its inhibition in vivo at 10 mg/kg is 59%.

**Q.** And the Increase (Felis catus [27])?
**A.** The Increase was 5%.

**Q.** And the Ratio (Felis catus [28])?
**A.** Its Ratio is 1.13.

**Q.** What about the Decrease (Felis catus [29]) of the same compound?
**A.** The Decrease was 59%.

**Q.** What about the Increase (Felis catus [30]) of the same compound?
**A.** The Increase was 15%.
